PREPL inh – PREPL enzyme inhibitors, primary screen, biochemical, fluorescence polarization; recombinant PREPL, fluorescence polarization activity-based probe; 320,000 tested, 0.68% active; Prolyl endopeptidase-like (Homo sapiens), Q4J6C6; AID 2751, 2010; inhibition, % at 5.96 µM; in the data active = inhibition above about 43%
UBC13 polyUb – UBC13 polyubiquitin chain formation inhibitors, primary screen, biochemical, TR-FRET, uHTS. Ubiquitin-conjugating enzyme E2 N (Homo sapiens), P61088. inhibition, % at 20 µM. 330,000 tested, 0.47% active; in the data active = inhibition above about 45%, passing the limit was not always enough
UCH37 DUB inh – inhibitors of human UCH37 deubiquitinase, primary screen, biochemical, Ub-AMC cleavage, fluorescence | Ubiquitin carboxyl-terminal hydrolase isozyme L5 (Homo sapiens), Q9Y5K5 | purified proteasome/UCH37 | inhibition, % (concentration not given with the values) | 330,000 tested, 0.33% active;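 active = mean inhibition over replicate wells above about 20%, limit read from the data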
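Reagent: Ub-AMC substrate; assay system: Proteasome-associated human UCH37 deubiquitinase; controls: no-proteasome and no-compound wells; read-out: % inhibition of Ub-AMC cleavage fluorescence; timing: 30 min preincubation with enzyme, 25 min cleavage at room temperature; signal: AMC fluorescence from Ub-AMC cleavage, excitation 355 nm, emission 460 nm; buffer or medium: Tris-HCl pH 7.4 plus ovalbumin, ATP-MgCl2, DTT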
Apaf1 inhib – inhibitors of human Apaf-1 apoptosome, primary screen, biochemical, DEVD-Rh110 fluorescence, uHTS; 330,000 tested, 0.71% active; inhibition, % at 20 µM; Apoptotic protease-activating factor 1 (Homo sapiens), O14727; reconstituted apoptosome caspase-3 activity; AID 489030, 2010; active = inhibition of at least 40% at 20 µM
Target sequence (O14727 whole entry, looked up): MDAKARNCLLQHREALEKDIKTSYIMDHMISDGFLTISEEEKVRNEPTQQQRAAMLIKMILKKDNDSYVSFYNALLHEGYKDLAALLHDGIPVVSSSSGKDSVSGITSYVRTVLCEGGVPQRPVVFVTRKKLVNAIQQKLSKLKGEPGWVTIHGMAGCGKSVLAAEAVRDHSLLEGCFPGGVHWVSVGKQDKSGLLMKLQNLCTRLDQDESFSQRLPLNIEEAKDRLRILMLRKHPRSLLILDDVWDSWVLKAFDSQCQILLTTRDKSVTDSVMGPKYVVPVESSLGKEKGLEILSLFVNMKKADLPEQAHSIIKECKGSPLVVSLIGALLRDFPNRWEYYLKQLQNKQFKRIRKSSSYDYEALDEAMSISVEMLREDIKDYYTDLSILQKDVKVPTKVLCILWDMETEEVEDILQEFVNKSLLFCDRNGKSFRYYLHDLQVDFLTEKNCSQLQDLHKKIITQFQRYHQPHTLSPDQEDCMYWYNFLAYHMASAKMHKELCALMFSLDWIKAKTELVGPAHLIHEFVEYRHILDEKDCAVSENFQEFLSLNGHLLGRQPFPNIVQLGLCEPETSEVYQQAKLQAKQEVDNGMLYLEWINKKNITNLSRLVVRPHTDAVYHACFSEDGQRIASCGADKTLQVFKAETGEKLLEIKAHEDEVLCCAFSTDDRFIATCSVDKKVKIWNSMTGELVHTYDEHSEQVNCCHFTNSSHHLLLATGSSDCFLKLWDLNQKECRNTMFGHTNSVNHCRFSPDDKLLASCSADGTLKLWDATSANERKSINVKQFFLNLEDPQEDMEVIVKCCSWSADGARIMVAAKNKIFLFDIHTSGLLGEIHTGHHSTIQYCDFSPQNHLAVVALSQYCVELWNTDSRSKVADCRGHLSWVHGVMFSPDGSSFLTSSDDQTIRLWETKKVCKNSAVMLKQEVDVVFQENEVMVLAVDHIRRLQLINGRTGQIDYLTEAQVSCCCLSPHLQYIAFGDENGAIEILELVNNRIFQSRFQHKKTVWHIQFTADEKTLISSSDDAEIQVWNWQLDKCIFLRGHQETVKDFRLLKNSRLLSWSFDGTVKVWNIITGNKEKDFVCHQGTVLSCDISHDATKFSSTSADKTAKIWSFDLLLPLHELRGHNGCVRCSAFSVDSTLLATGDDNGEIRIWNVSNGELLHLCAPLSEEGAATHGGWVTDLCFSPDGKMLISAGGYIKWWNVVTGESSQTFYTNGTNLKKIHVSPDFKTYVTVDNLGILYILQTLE
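detection = Rh110 fluorescence intensity | test system = biochemical Apaf-1 apoptosome reconstitution | also added = cytochrome c and DEVD-Rh110 substrate | schedule = 30 min plus 50 min, RT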
Apaf-1 inh conf – Apaf-1 inhibitors, single-dose retest, confirmation, biochemical, fluorescence, DEVD-Rh110, 20 µM | 1,800 tested, 25% active | inhibition, % at 20 µM | shares compounds with Apaf1 inhib | reconstituted apoptosome, caspase-3 DEVD-Rh110 fluorescence;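 active = mean inhibition of at least 40% at 20 µM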
Rh110 quench – Rh110 fluorescence interference by putative Apaf-1 inhibitors, confirmation, artefact control for Apaf-1 inhibitor project, biochemical, 20 µM | quenched caspase reaction | activation (fluorescence interference), % at 20 µM | 1,800 tested, under 10 active | shares compounds with Apaf1 inhib;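 active = signal rise of 40% or more at 20 µM, treated as a fluorescence artifact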
Apaf1 inh interf – fluorescence interference of Apaf-1 inhibitor hits, dose response, artefact control for Apaf-1 inhibitor project; shares compounds with Apaf1 inhib; 460 tested, under 10 active; AID 588538, 2011; fluorescence interference counterscreen, Apaf-1 assay format; IC50, µM; call rule not given here
Large screens that a line does not name were inactive (follow-up assays come after a bar, where shown); ! = not confirmed by another sample. Most compounds without a hit are left out; they make up all but 1.5% or so of the library.

COCCNC(=O)CN1C(=O)NC2(CCOc3ccccc32)C1=O (stereo not drawn)	Apaf1 inhib 46 | Apaf-1 inh conf inactive | Rh110 quench inactive
CCN(CC)c1ccc(S(=O)(=O)N2CCCCC2)cc1NC(=O)C1CSC2(C)CCC(=O)N12 (stereo not drawn)	Apaf1 inhib 51 | Apaf-1 inh conf inactive | Rh110 quench inactive
Oc1ccc(NCc2cccc(OCc3ccccc3)c2)cc1	Apaf1 inhib 91 | Apaf-1 inh conf inactive | Rh110 quench inactive
CN(C)CCCN1c2ccccc2Sc2ccc(C(F)(F)F)cc21	Apaf1 inhib 43 | Apaf-1 inh conf inactive | Rh110 quench inactive
Cc1cccc(NC(=O)CSCC(=O)N(C)Cc2ccc(Cl)c(Cl)c2)c1	Apaf1 inhib 63 | Apaf-1 inh conf 46 | Rh110 quench inactive | Apaf1 inh interf inactive
CCN(CC)c1nc(N)c2c(N)nc(OC)cc2c1C#N	Apaf1 inhib 46 | Apaf-1 inh conf inactive | Rh110 quench inactive
CCN(CCO)c1ccc(NC(=S)Nc2cccc(S(=O)(=O)N(C)C)c2)cc1	Apaf1 inhib 42.9 | Apaf-1 inh conf inactive | Rh110 quench inactive
CN1CCN(C2=C(Cl)C(=O)N(C3CCCCC3)C2=O)CC1	none
O=C(N/N=C/c1ccc(-c2ccccc2[N+](=O)[O-])o1)[C@H]1C[C@@H]1c1ccccc1	Apaf1 inhib 68 (no result: UCH37 DUB inh) | Apaf-1 inh conf inactive | Rh110 quench inactive
CN(C)c1cccc2c1c(NS(=O)(=O)c1cn(C)cn1)nn2C	Apaf1 inhib 62 | Apaf-1 inh conf inactive | Rh110 quench inactive
COc1ccc(C(CNC(=O)c2cccn2C)N2CCOCC2)cc1 (stereo not drawn)	Apaf1 inhib 47 | Apaf-1 inh conf inactive | Rh110 quench inactive
Cc1nn(C)cc1C=NNC(=O)c1ccc2c(c1)c(C)c(C)n2Cc1ccccc1	none (no result: PREPL inh, UBC13 polyUb, Apaf1 inhib)
CN1CCN(S(=O)(=O)c2ccc(SCCOc3ccc(Cl)cc3)nc2)CC1	Apaf1 inhib 51 | Apaf-1 inh conf inactive | Rh110 quench inactive
O=C(Cc1cccc2ccccc12)NN=Cc1ccncc1	none (no result: PREPL inh, UBC13 polyUb, Apaf1 inhib)
CCOC(=O)c1cnc(-n2nc(C)cc2C)nc1NC1CCCCC1	Apaf1 inhib 42 | Apaf-1 inh conf inactive | Rh110 quench inactive
O=C(Nc1ccccc1Cl)C1Cc2ccccc2OC1=NO (stereo not drawn)	none (no result: PREPL inh, UBC13 polyUb, Apaf1 inhib)
Cc1nn(-c2ccccc2)c(Cl)c1C=NNC(N)=O	none (no result: PREPL inh, UBC13 polyUb, Apaf1 inhib)
COc1cccc(C=NNC(=O)c2ccc(C)nc2)c1	none (no result: PREPL inh, UBC13 polyUb, Apaf1 inhib)
CC1CN(Cc2c(O)ccc3c2oc(=O)c2ccccc23)CC(C)O1 (stereo not drawn)	Apaf1 inhib 44 | Apaf-1 inh conf inactive | Rh110 quench inactive
COc1cc(C=NNC(=O)C(Cc2c[nH]c3ccccc23)NC(=O)OCC(C)C)cc([N+](=O)[O-])c1OCc1ccccc1 (stereo not drawn)	none (no result: PREPL inh, UBC13 polyUb, Apaf1 inhib)
COc1ccc(-c2cn(CCO)c(CCN)n2)cc1	none
O=C(c1ccc(-c2cccc(C(F)(F)F)c2)o1)N1CCCC(C(F)(F)F)C1 (stereo not drawn)	Apaf1 inhib 43 | Apaf-1 inh conf inactive | Rh110 quench inactive
CC1=NN(c2ccc(C(=O)O)c(N)c2)C(=O)C1	Apaf1 inhib 62 | Apaf-1 inh conf inactive | Rh110 quench inactive
Cc1cc(SCC2=NNC(=O)C2)c(Cl)cc1Cl	Apaf1 inhib 47 | Apaf-1 inh conf inactive | Rh110 quench inactive
COc1cccc(C(c2c(C)[nH]n(-c3ccccc3)c2=O)c2c(C)[nH]n(-c3ccccc3)c2=O)c1OC	Apaf1 inhib 97 | Apaf-1 inh conf inactive | Rh110 quench inactive
COc1cccc2c1C(=O)C=C(C)C2=O	Apaf1 inhib 56 | Apaf-1 inh conf 65 | Rh110 quench inactive | Apaf1 inh interf inactive
O=C(Nc1ccc(OC(F)F)c(Cl)c1)[C@@H]1CCCN1C(=O)c1cccs1	Apaf1 inhib 92 | Apaf-1 inh conf inactive | Rh110 quench inactive
CCn1c2ccccc2c2c3ncc4cccn4c3ccc21	Apaf1 inhib 62 | Apaf-1 inh conf inactive | Rh110 quench inactive
CC(=NNC(=O)c1ccco1)c1cc(Cl)sc1Cl	none (no result: PREPL inh, UBC13 polyUb, Apaf1 inhib)
Oc1[nH]c2ccccc2c1N=NC(=S)NCCc1ccccc1	none (no result: UBC13 polyUb, Apaf1 inhib)
CC1=NN(c2ccc(S(=O)(=O)O)cc2Cl)C(=O)C1	Apaf1 inhib 66 | Apaf-1 inh conf inactive | Rh110 quench inactive
CN1CCc2cccc3c2[C@@H]1Cc1ccc(O)c(O)c1-3	Apaf1 inhib 50 | Apaf-1 inh conf inactive | Rh110 quench inactive
COc1ccc(/C=N/NC(=O)c2ccncc2)c(OC)c1	none (no result: UCH37 DUB inh)
COc1cccc(C(c2c(C)[nH]n(-c3ccccc3)c2=O)c2c(C)[nH]n(-c3ccccc3)c2=O)c1O	Apaf1 inhib 94 | Apaf-1 inh conf inactive | Rh110 quench inactive
COc1ccc2nc(C)cc(N3CCC(C(N)=O)CC3)c2c1	none
Cc1ccc(C(=O)NN=Cc2ccc([N+](=O)[O-])o2)cn1	none (no result: PREPL inh, UBC13 polyUb, Apaf1 inhib)
CC1=NN(c2cccc(Cl)c2)C(=O)C1	Apaf1 inhib 75 | Apaf-1 inh conf inactive | Rh110 quench inactive
COc1cccc2nc3cc(C)c(C)cc3nc12	Apaf1 inhib 84 (no result: UCH37 DUB inh) | Apaf-1 inh conf inactive | Rh110 quench inactive
Cc1ccc(Oc2nc(CN3CCOCC3)nc3sc4c(c23)CCC(C)C4)cc1 (stereo not drawn)	Apaf1 inhib 41 | Apaf-1 inh conf inactive | Rh110 quench inactive
O=C(N(c1ccccc1)c1ccccc1)N(c1ccccc1)c1ccccc1	none
O=C(NN=Cc1cccs1)c1cc(C2CC2)nc2ccccc12	none (no result: PREPL inh, UBC13 polyUb, Apaf1 inhib)
O=C(NCCO)c1ccc2nc(-c3ccco3)c(-c3ccco3)nc2c1	Apaf1 inhib 78 | Apaf-1 inh conf inactive | Rh110 quench inactive
c1ccc2c(c1)ncc1cccn12	none
CN(Cc1c(F)cccc1Cl)C(=O)c1ccc(COc2ccccc2)cc1	Apaf1 inhib 53 | Apaf-1 inh conf inactive | Rh110 quench inactive
CCOCCCNC1=C(Cl)C(=O)c2ccccc2C1=O	UCH37 DUB inh 24, Apaf1 inhib 48 | Apaf-1 inh conf inactive | Rh110 quench inactive

Source: PubChem BioAssay
